Measurements reported in ChEMBL document CHEMBL1134532, “Reversible carnitine palmitoyltransferase inhibitors with broad chemical diversity as potential antidiabetic agents” (J Med Chem, 2001).

Columns and labels:
[1] = biological target: T1, Carnitine O-palmitoyltransferase 1, liver isoform (Rattus norvegicus, UniProt P32198); test: Inhibition of rat liver mitochondrial carnitine palmitoyltransferase 1 using [14C]palmitoyl-CoA radioligand
T1 sequence (P32198 whole entry): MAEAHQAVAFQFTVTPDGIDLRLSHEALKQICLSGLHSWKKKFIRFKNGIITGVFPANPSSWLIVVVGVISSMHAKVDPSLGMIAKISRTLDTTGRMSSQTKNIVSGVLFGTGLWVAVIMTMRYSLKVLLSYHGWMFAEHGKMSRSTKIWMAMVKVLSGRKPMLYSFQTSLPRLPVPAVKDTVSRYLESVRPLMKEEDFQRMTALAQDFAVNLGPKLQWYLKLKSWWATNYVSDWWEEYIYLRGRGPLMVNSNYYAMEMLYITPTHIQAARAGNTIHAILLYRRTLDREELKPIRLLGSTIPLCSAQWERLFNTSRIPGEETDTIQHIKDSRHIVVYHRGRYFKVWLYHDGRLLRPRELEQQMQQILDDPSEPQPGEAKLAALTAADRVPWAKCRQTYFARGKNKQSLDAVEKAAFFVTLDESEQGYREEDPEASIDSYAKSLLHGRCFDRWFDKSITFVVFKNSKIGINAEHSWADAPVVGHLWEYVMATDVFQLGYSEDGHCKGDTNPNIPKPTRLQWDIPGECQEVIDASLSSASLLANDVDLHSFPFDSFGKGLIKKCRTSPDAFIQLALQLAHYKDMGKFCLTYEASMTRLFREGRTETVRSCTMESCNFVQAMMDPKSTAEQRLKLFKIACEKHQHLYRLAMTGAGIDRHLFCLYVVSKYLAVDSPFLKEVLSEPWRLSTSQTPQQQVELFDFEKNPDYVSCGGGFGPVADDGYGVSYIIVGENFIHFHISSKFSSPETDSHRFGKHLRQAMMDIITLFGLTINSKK
How it was run: (§1)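 Performed on intact rat mitochondria: liver for L-CPT I, heart for M-CPT I. IC50 in µM calculated from the inhibition curve. Values are means of two determinations in triplicate, with variation between experiments under 8%.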

[2] = biological target: T2, Carnitine O-palmitoyltransferase 1, muscle isoform (Rattus norvegicus, UniProt Q63704); test: Inhibitory activity against rat heart mitochondrial carnitine palmitoyltransferase 1b using [14C]palmitoyl-CoA as radioligand; how it was run: as §1
T2 sequence (Q63704 whole entry): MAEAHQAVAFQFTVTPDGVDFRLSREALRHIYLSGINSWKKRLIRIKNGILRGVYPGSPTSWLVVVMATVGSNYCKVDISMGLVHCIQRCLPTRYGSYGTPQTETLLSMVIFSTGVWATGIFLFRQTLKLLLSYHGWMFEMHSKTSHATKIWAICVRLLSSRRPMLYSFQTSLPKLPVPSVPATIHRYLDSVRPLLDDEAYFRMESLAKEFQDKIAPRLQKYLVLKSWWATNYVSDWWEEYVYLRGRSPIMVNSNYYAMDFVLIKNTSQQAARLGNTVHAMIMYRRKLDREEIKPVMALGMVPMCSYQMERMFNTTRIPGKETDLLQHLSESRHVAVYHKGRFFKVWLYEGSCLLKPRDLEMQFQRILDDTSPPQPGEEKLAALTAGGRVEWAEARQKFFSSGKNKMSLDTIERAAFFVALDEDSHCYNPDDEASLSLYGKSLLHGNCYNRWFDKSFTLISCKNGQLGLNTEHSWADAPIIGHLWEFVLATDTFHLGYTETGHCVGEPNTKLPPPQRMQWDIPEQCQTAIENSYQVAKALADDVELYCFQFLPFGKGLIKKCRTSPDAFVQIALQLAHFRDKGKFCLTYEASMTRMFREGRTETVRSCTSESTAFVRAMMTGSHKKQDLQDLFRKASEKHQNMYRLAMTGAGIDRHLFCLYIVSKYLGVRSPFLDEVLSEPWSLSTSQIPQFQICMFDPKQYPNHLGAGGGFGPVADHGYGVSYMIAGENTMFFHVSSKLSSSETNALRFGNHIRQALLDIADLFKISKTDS

IC50 [1] | IC50 [2] | SMILES
6 µM | > 10 µM | CCCCCCCCCCCNS(=O)(=O)N[C@@H](CC(=O)[O-])C[N+](C)(C)C
0.7 µM | 3.4 µM | CCCCCCCCCCCCS(=O)(=O)N[C@H](CC(=O)[O-])C[N+](C)(C)C
0.8 µM | 5.8 µM | CCCCCCCCCCCNS(=O)(=O)N[C@H](CC(=O)[O-])C[N+](C)(C)C
6 µM | > 10 µM | CCCCCCCCCCCCS(=O)(=O)N[C@@H](CC(=O)[O-])C[N+](C)(C)C
> 300 µM | – | CCCCCCCCCNC(=O)OC(C[n+]1ccccc1)CP(=O)(O)O (centres undefined)
> 300 µM | – | CCCCCCCCCNC(=O)OC(CC(=O)[O-])C[P+](C)(C)C (centres undefined)
> 300 µM | – | CCCCCCCCCCCCCCOC(=O)OC(CC(=O)[O-])C[N+]12CCC(CC1)CC2 (centres undefined)
230 µM | – | CCCCCCCCCCCCCCNC(CC(=O)[O-])C[N+](C)(C)C (centres undefined)
> 300 µM | – | CCCCCCCCCOC(=O)OC(CC(=O)O)C[N+](C)(C)C (centres undefined)
47 µM | – | CCCCCCCCCCCCCCOC(CC(=O)[O-])C[N+](C)(C)C (centres undefined)
> 300 µM | – | CCCCCCCCCNC(=O)OC(CC(=O)[O-])C[N+](C)(C)C (centres undefined)
> 300 µM | – | CCCCCCCCNC(CC(=O)[O-])C[N+](C)(C)C (centres undefined)
> 300 µM | – | CCCCCCCCCCCCCCOC(=O)OC(C[N+]12CCC(CC1)CC2)CP(=O)([O-])O (centres undefined)
> 300 µM | – | CCCCCCCCCCCCCCOC(Cc1nn[n-]n1)C[N+](C)(C)C (centres undefined)
2.3 µM | 3.8 µM | CCCCCCCCCNS(=O)(=O)NC(CC(=O)[O-])C[N+](C)(C)C (centres undefined)
19.5 µM | 83.2 µM | CCCCCCCCCNC(=O)NC(CC(=O)[O-])C[N+](C)(C)C (centres undefined)
22.3 µM | 211 µM | CCCCCCCCOC(=O)NC(CC(=O)[O-])C[N+](C)(C)C (centres undefined)
> 300 µM | – | CCCCCCCCOC(CC(=O)[O-])C[N+](C)(C)C (centres undefined)
122 µM | – | CCCCCCCCCNC(=S)NC(CC(=O)[O-])C[N+](C)(C)C (centres undefined)
1.6 µM | 2.3 µM | CCCCCCCCCCS(=O)(=O)NC(CC(=O)[O-])C[N+](C)(C)C (centres undefined)
> 300 µM | – | CCCCCCCCCNC(=O)OC(C[N+](C)(C)C)CP(=O)([O-])O (centres undefined)
